Results from ChEMBL document CHEMBL2177000, “Pharmacokinetic optimization of class-selective histone deacetylase inhibitors and identification of associated candidate predictive biomarkers of hepatocellular carcinoma tumor response” (J Med Chem, 2012).
One block for each compound: values may come before it.

How the values were obtained:
[1] = Volume of distribution at steady state in Sprague-Dawley rat at 10 mg/kg, po or 2 mg/kg, iv by LC-MS/MS method; type: ADME, organism-based; conditions: in vivo, read-out: Vdss
Method in brief: (§1)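 Single-dose PK: iv bolus 2 mg/kg in 5% DMSO/40% PEG400/55% saline and/or oral gavage 10 mg/kg as 0.445% microcrystalline cellulose microsuspension; BALB/C nude mice (15−20 g, N = 16 per arm) or male Sprague−Dawley rats (250 ± 20 g, N = 3). Blood at eight (po) or nine (iv) time points into sodium heparin, plasma by LC-MS/MS, noncompartmental analysis.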

[2] = biological target: Histone deacetylase (Homo sapiens) (UniProt Q13547+O15379+Q9UBN7+Q92769+Q9UQL6+Q8WUI4+Q9BY41+Q96DB2+P56524+Q9UKV0+Q969S8); assay: Inhibition of Class 1 histone deacetylase in human HeLa cells assessed as induction in p21 protein expression at 3 uM incubated for 16 hrs by luciferase reporter gene assay relative to HDAC inhibitor entinostat; type: cell-based; set-up: scale not given: the % may be the effect or the level left
[3] = Tmax in Sprague-Dawley rat at 10 mg/kg, po or 2 mg/kg, iv by LC-MS/MS method; type: ADME, organism-based; conditions: in vivo; method in brief: as §1
[4] = Oral bioavailability in Sprague-Dawley rat at 10 mg/kg by LC-MS/MS method; type: ADME, organism-based; conditions: in vivo; method in brief: as §1
[5] = Clearance in Sprague-Dawley rat at 10 mg/kg, po or 2 mg/kg, iv by LC-MS/MS method; type: ADME, organism-based; conditions: in vivo
Method in brief: (§2)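 Male Sprague−Dawley rats (250 ± 20 g; N = 3); iv bolus 2 mg/kg in 5% DMSO/40% PEG400/55% saline and/or gavage 10 mg/kg in 0.445% microcrystalline cellulose microsuspension; plasma from heparinized blood at eight (po) or nine (iv) time points, LC-MS/MS, noncompartmental analysis.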

[6] = Clearance in human liver microsomes at 1 uM incubated for 10 mins by LC-MS/MS method; type: ADME, Microsome
Method in brief: (§3)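 Liver microsomes (human or mouse, 0.5 mg/mL) in 100 mM potassium phosphate pH 7.4 with 1 μM compound, prewarmed 10 min at 37 °C, started with NADPH (10 mM); stopped at 0, 3, 6, 9, 15, 30 min with ice-cold methanol containing tolbutamide internal standard; LC-MS/MS. Hepatic clearance (mL/min/kg) calculated from intrinsic clearance.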

[7] = AUC in Sprague-Dawley rat at 10 mg/kg, po or 2 mg/kg, iv by LC-MS/MS method; type: ADME, organism-based; conditions: plasma; method in brief: as §2
[8] = Clearance in mouse liver microsomes at 1 uM incubated for 10 mins by LC-MS/MS method; type: ADME, Microsome; method in brief: as §3
[9] = Cmax in Sprague-Dawley rat at 10 mg/kg, po or 2 mg/kg, iv by LC-MS/MS method; type: ADME, organism-based; conditions: in vivo; method in brief: as §2
[10] = Tmax in BALB/C mouse at 5 mg/kg, po or 1 mg/kg, iv by LC-MS/MS method; type: ADME, organism-based; conditions: in vivo
Method in brief: (§4)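 Nude-mouse PK at reduced doses, 1 mg/kg iv bolus (5% DMSO, 40% PEG400, 55% saline) and 5 mg/kg oral gavage (microcrystalline cellulose microsuspension); plasma from serial heparinized blood samples (eight po, nine iv time points) quantified by LC-MS/MS, parameters by noncompartmental methods.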

[11] = Clearance in BALB/C mouse at 5 mg/kg, po or 1 mg/kg, iv by LC-MS/MS method; type: ADME, organism-based; conditions: in vivo
Method in brief: (§5)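 BALB/C nude mice (15−20 g) given 5 mg/kg po and 1 mg/kg iv; blood collected at eight (po) or nine (iv) time points into sodium heparin tubes, plasma stored at −20 °C, measured by LC-MS/MS and analysed noncompartmentally.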

[12] = Cmax in BALB/C mouse at 5 mg/kg, po or 1 mg/kg, iv by LC-MS/MS method; type: ADME, organism-based; conditions: in vivo; method in brief: as §5
[13] = Volume of distribution at steady state in BALB/C mouse at 5 mg/kg, po or 1 mg/kg, iv by LC-MS/MS method; type: ADME, organism-based; conditions: in vivo, read-out: Vdss; method in brief: as §4
[14] = Oral bioavailability in BALB/C mouse at 5 mg/kg by LC-MS/MS method; type: ADME, organism-based; conditions: in vivo; method in brief: as §5
[15] = Half life in BALB/C mouse at 5 mg/kg, po or 1 mg/kg, iv by LC-MS/MS method; type: ADME, organism-based; conditions: in vivo; method in brief: as §5
[16] = AUC in BALB/C mouse at 5 mg/kg, po or 1 mg/kg, iv by LC-MS/MS method; type: ADME, organism-based; conditions: plasma; method in brief: as §5
Mus musculus [17] = assay: (§6) Oral bioavailability in BALB/C mouse at 10 mg/kg by LC-MS/MS method; type: ADME, organism-based; conditions: in vivo
Method in brief: (§7)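 Bioavailability from single-dose iv (2 mg/kg, 5% DMSO/40% PEG400/55% saline) and oral gavage (10 mg/kg, 0.445% microcrystalline cellulose microsuspension) studies in BALB/C nude mice (N = 16 per arm); plasma at eight (po) or nine (iv) time points, LC-MS/MS, noncompartmental analysis.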

Mus musculus [18] = assay: (§8) Cmax in BALB/C mouse at 10 mg/kg, po or 2 mg/kg, iv by LC-MS/MS method; type: ADME, organism-based; conditions: in vivo
Method in brief: (§9)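 Female-unspecified BALB/C nude mice (15−20 g, N = 16 per arm); iv bolus 2 mg/kg in 5% DMSO/40% PEG400/55% saline and/or oral gavage 10 mg/kg as 0.445% microcrystalline cellulose microsuspension. Blood sampled at nine (iv) or eight (po) time points into sodium heparin tubes; plasma by LC-MS/MS; noncompartmental analysis.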

Mus musculus [19] = assay: (§10) Tmax in BALB/C mouse at 10 mg/kg, po or 2 mg/kg, iv by LC-MS/MS method; type: ADME, organism-based; conditions: in vivo; method in brief: as §1
[20] = Clearance in BALB/C mouse at 10 mg/kg, po or 2 mg/kg, iv by LC-MS/MS method; type: ADME, organism-based; conditions: in vivo; method in brief: as §9
Mus musculus [21] = assay: (§11) AUC in BALB/C mouse at 10 mg/kg, po or 2 mg/kg, iv by LC-MS/MS method; type: ADME, organism-based, Plasma; conditions: in vivo; method in brief: as §9
Mus musculus [22] = assay: (§12) Half life in BALB/C mouse at 10 mg/kg, po or 2 mg/kg, iv by LC-MS/MS method; type: ADME, organism-based; conditions: in vivo; method in brief: as §9
Cytochrome P450 2C9 = Cytochrome P450 2C9 (Homo sapiens, UniProt P11712); assay: Inhibition of CYP2C9 in human liver microsomes in presence of NADPH by LC-MS/MS method; type: ADME, Microsome
Sequence of Cytochrome P450 2C9 (P11712 whole entry): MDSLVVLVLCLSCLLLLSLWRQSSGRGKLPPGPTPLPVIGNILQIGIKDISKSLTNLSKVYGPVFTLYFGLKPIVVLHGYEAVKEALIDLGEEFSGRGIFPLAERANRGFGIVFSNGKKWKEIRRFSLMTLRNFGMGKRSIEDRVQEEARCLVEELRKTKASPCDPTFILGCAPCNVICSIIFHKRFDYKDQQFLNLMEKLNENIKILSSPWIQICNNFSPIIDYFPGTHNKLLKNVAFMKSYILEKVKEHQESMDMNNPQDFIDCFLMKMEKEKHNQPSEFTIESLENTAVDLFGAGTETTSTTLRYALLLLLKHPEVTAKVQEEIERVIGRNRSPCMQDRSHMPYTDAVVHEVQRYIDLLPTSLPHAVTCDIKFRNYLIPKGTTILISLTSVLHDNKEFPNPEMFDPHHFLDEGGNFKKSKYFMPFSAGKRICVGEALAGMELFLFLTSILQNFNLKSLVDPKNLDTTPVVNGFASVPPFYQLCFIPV

[23] = as §6; type: ADME, organism-based; conditions: BALB/C, in vivo; method in brief: as §7
[24] = as §8; type: ADME, organism-based; conditions: BALB/C, in vivo; method in brief: as §9
Cytochrome P450 2C19 = Cytochrome P450 2C19 (Homo sapiens, UniProt P33261); assay: Inhibition of CYP2C19 in human liver microsomes in presence of NADPH by LC-MS/MS method; type: ADME, Microsome
Sequence of Cytochrome P450 2C19 (P33261 whole entry): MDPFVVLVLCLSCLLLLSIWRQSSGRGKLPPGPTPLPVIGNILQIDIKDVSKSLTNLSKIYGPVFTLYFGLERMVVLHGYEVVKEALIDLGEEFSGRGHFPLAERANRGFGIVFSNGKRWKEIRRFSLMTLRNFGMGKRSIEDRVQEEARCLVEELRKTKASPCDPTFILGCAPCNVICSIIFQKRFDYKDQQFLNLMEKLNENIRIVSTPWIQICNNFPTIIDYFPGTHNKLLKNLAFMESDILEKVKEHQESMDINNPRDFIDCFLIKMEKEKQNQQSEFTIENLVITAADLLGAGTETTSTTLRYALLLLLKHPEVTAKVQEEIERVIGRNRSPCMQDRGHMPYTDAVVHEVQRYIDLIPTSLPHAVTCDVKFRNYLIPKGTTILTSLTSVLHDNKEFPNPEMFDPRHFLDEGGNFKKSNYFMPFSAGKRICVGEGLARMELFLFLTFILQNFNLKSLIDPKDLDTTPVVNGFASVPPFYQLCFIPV

[25] = as §10; type: ADME, organism-based; conditions: BALB/C, in vivo; method in brief: as §1
Cytochrome P450 1A2 = biological target: T1, Cytochrome P450 1A2 (Homo sapiens, UniProt P05177); assay: Inhibition of CYP1A2 in human liver microsomes in presence of NADPH by LC-MS/MS method; type: ADME, Microsome
T1 sequence (P05177 whole entry): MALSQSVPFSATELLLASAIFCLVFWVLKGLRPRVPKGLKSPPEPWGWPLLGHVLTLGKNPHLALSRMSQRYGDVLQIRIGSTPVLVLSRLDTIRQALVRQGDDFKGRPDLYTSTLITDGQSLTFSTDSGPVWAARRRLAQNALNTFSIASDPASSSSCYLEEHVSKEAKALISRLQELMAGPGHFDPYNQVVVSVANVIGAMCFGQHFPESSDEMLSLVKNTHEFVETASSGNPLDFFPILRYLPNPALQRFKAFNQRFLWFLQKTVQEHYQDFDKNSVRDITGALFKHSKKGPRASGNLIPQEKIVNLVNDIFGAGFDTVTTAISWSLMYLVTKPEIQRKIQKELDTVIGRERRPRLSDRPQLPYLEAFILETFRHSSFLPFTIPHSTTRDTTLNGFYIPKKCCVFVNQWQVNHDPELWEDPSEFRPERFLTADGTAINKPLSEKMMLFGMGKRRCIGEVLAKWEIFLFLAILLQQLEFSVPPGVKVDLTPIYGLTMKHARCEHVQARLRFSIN

[26] = Volume of distribution at steady state in BALB/C mouse at 10 mg/kg, po or 2 mg/kg, iv by LC-MS/MS method; type: ADME, organism-based; set-up: unit not given here; conditions: in vivo, read-out: Vdss; method in brief: as §1
[27] = as §11; type: ADME, organism-based, Plasma; conditions: BALB/C, plasma; method in brief: as §9
Cytochrome P450 3A4 = Cytochrome P450 3A4 (Homo sapiens, UniProt P08684); assay: Inhibition of CYP3A4 in human liver microsomes in presence of NADPH by LC-MS/MS method; type: ADME, Microsome
Sequence of Cytochrome P450 3A4 (P08684 whole entry): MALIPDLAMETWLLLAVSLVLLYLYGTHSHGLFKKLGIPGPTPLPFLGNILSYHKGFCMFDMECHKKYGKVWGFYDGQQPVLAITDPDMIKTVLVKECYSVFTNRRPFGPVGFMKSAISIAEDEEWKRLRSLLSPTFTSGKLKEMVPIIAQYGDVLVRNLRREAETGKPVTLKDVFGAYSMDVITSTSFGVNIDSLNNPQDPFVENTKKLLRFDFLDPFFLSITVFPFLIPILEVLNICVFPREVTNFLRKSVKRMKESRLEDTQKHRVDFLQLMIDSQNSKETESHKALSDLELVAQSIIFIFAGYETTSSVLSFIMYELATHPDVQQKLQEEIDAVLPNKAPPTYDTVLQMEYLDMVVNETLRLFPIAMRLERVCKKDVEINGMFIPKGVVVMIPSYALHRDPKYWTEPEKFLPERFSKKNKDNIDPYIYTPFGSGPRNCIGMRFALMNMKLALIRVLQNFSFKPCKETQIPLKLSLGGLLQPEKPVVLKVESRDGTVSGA

Cytochrome P450 2D6 = Cytochrome P450 2D6 (Homo sapiens, UniProt P10635); assay: Inhibition of CYP2D6 in human liver microsomes in presence of NADPH by LC-MS/MS method; type: ADME, Microsome
Sequence of Cytochrome P450 2D6 (P10635 whole entry): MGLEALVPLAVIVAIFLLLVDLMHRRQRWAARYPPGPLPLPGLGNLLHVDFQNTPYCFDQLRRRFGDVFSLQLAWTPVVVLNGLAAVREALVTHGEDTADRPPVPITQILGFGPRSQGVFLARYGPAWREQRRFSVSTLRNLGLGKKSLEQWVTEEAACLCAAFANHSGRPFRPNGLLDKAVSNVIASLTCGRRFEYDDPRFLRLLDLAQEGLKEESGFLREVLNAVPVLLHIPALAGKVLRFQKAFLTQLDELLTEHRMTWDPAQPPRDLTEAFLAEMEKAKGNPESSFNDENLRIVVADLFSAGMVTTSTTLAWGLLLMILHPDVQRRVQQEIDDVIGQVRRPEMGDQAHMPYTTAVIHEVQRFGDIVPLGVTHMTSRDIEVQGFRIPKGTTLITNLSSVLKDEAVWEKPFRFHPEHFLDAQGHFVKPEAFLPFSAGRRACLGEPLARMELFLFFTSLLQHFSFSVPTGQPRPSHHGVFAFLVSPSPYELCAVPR

[28] = as §12; type: ADME, organism-based; conditions: BALB/C, in vivo; method in brief: as §9

- Vd [1]: 19 L
- Activity [2]: > 300%
- Tmax [3]: 4 h
- bioavailability [4]: 9%
- clearance [5]: 120 mL/min/kg
- CLhep predicted at 1 µM [6]: 12 mL/min/kg
- AUC [7]: 116 ng·h/mL
- CLhep predicted at 1 µM [8]: 41 mL/min/kg
- Cmax [9]: 33 ng/mL
SMILES: CN1C[C@H](C(=O)Nc2ccc(Cl)cc2)[C@@H](c2ccc(/C=C/C(=O)Nc3ccccc3N)nn2)C1 (racemic)

- Tmax [10]: 0.17 h
- Activity [2]: 100%
- clearance [11]: 79 mL/min/kg
- CLhep predicted at 1 µM [6]: 6 mL/min/kg
- Cmax [12]: 60 ng/mL
- Vd [13]: 4 L
- CLhep predicted at 1 µM [8]: 36 mL/min/kg
- bioavailability [14]: 19%
- half-life [15]: 4.6 h
- AUC [16]: 204 ng·h/mL
SMILES: CN1C[C@H](C(=O)Nc2ccc(Cl)cc2)[C@@H](c2ccc(/C=C/C(=O)Nc3ccccc3N)cn2)C1 (racemic)

- F (Mus musculus [17]): 75%
- Cmax (Mus musculus [18]): 324 ng/mL
- Tmax (Mus musculus [19]): 1 h
- CLhep predicted at 1 µM [6]: 5 mL/min/kg
- clearance [20]: 39 mL/min/kg
- CLhep predicted at 1 µM [8]: 35 mL/min/kg
- AUC (Mus musculus [21]): 2946 ng·h/mL
- t1/2 (Mus musculus [22]): 14 h
SMILES: CN1C[C@H](C(=O)Nc2ccc(Cl)cc2)[C@@H](c2ccc(/C=C/C(=O)Nc3ccccc3N)cc2)C1 (racemic)

- IC50 (Cytochrome P450 2C9): 4 µM
- Activity [2]: 230%
- bioavailability [23]: 100%
- Cmax [24]: 1100 ng/mL
- IC50 (Cytochrome P450 2C19): 7 µM
- Tmax [25]: 1 h
- IC50 (Cytochrome P450 1A2): 7 µM
- CLhep predicted at 1 µM [6]: 14 mL/min/kg
- Vd [26]: 3.7
- clearance [20]: 33 mL/min/kg
- CLhep predicted at 1 µM [8]: 34 mL/min/kg
- AUC [27]: 5650 ng·h/mL
- IC50 (Cytochrome P450 3A4): 3 µM
- IC50 (Cytochrome P450 2D6): 0.7 µM
- half-life [28]: 6.5 h
SMILES: CC(C)(O)CN1C[C@H](C(=O)Nc2ccc(Cl)cc2)[C@@H](c2ccc(/C=C/C(=O)Nc3ccccc3N)cc2)C1 (racemic)
